# Measurements reported in ChEMBL document CHEMBL4616681, “Discovery of 3-Pyridyl Isoindolin-1-one Derivatives as Potent, Selective, and Orally Active Aldosterone Synthase (CYP11B2) Inhibitors” (J Med Chem, 2020).
# Key:
# [1] = AUC (0 to infinity) in Wister-Han rat at 3 mg/kg, po administered as single dose by LC/MS-MS analysis; format: ADME, organism-based; set-up: dose 3 mg/kg, route oral, time infinity; conditions: Wistar-Han, in vivo
# In short: (§1)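 Male Wistar-Han rats, single dose. IV 1 mg/kg, compound at 0.5 mg/mL in NMP:saline 30/70 (v/v). Oral 3 mg/kg, 0.25 mg/mL in 2% Klucel with 0.1% Polysorbate 80. Three rats per time point. Heparinized blood taken at eight (iv) or seven (po) time points, plasma stored at -20 °C. Plasma levels by LC/MS-MS. Non-compartmental analysis.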
# [2] = Solubility of the compound in phosphate buffer at pH 6.5 shaken for 2 hrs followed by overnight incubation; format: physicochemical
# In short: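 Lyophilisation solubility assay run in duplicate from 10 mM DMSO stock. DMSO evaporated and residue redissolved in 0.05 M phosphate, pH 6.5. Stirred 1 hr, shaken 2 hr, left overnight, then filtered. Filtrate and a 1/10 dilution analysed by HPLC-UV against a four-point calibration.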
# [3] = Permeability of the compound measured at 18 hrs by PAMPA; format: ADME; conditions: read-out: permeability
# In short: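 PAMPA sandwich format. Donor: compound diluted to 150 μM (DMSO <2%) in 0.05 M MOPSO pH 6.5 with 0.5% glycocholic acid. Acceptor: 0.05 M MOPSO pH 6.5. Membrane of 10% egg lecithin with 0.5% cholesterol in dodecane. Donor measured at start; acceptor and donor measured at ~18 hr.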
# [4] = Selectivity ratio of IC50 for cynomolgus monkey CYP11B1 expressed in human G401 cells to IC50 for cynomolgus monkey CYP11B2 expressed in human G401 cells; format: cell-based
# In short: (§2)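 Cells with endogenous FDXR/FDX and no detectable CYP11B activity, stably transfected (CMV promoter, neomycin selection, G-418 400 µg/mL) with CYP11B1 or CYP11B2 of the named species. Assayed in DMEM/F12 with 2.5% charcoal-treated FCS. Substrate 1 µM 11-deoxycorticosterone (B2) or 11-deoxycortisol (B1), 16 hr. Aldosterone or cortisol in supernatant measured by HTRF. IC50 from 4-parameter MMF fit; selectivity factor is the B1/B2 IC50 ratio.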
# [5] = Intrinsic clearance in rat liver microsomes preincubated for 10 mins followed by NADPH regenerating system addition and measured up to 30 mins by LC/MS-MS analysis; format: ADME, Microsome
# In short: (§3)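 Liver microsomes at 0.5 mg protein/mL in 100 mM potassium phosphate, pH 7.4. Compound preincubated 10 min at 37 °C. Intrinsic clearance scaled using the well-stirred liver model.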
# [6] = Plasma clearance in Wister-Han rat at 1 mg/kg, iv administered as single dose by LC/MS-MS analysis; format: ADME, organism-based; conditions: Wistar-Han; in short: as §1
# [7] = Selectivity ratio of IC50 for human CYP11B1 expressed in human renal leiomyoblastoma cells harboring FDXR/FDX to IC50 for human CYP11B2 expressed in human renal leiomyoblastoma cells harboring FDXR/FDX; format: cell-based; in short: as §2
# [8] = biological target: T1, Cytochrome P450 11B2, mitochondrial (Homo sapiens, UniProt P19099); experiment: Inhibition of human CYP11B2 expressed in human renal leiomyoblastoma cells harboring FDXR/FDX using 1-deoxycorticosterone as substrate by HTRF assay; format: cell-based; in short: as §2
# T1 sequence (P19099 whole entry): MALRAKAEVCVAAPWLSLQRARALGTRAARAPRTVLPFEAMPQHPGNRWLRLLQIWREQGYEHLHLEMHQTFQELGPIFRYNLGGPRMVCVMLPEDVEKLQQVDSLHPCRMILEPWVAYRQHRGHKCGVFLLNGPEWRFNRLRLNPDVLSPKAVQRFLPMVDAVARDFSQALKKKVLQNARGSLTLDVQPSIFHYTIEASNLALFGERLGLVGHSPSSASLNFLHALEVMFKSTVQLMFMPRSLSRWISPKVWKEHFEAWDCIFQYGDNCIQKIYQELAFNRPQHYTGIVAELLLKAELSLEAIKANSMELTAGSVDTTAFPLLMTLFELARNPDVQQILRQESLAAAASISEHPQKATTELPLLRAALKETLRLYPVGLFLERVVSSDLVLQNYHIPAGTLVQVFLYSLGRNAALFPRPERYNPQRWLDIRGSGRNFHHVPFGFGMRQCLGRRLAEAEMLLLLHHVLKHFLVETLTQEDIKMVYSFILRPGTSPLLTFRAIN
# [9] = Oral bioavailability in Wister-Han rat at 3 mg/kg administered as single dose by LC/MS-MS analysis; format: ADME, organism-based; conditions: Wistar-Han, in vivo; in short: as §1
# [10] = Inhibition of cynomolgus monkey CYP11B2 expressed in human G401 cells using 1-deoxycorticosterone as substrate by HTRF assay; format: cell-based, Macaca fascicularis; conditions: g-401; in short: as §2
# [11] = Octanol-water distribution coefficient, log D of the compound by carrier-mediated distribution system; format: physicochemical
# [12] = Intrinsic clearance in human liver microsomes preincubated for 10 mins followed by NADPH regenerating system addition and measured up to 30 mins by LC/MS-MS analysis; format: ADME, Microsome; conditions: read-out: CLH; in short: as §3
# [13] = biological target: T2, Cytochrome P450 11B1, mitochondrial (Homo sapiens, UniProt P15538); experiment: Inhibition of human CYP11B1 expressed in human renal leiomyoblastoma cells harboring FDXR/FDX using 1-deoxycortisol as substrate by HTRF assay; format: ADME, cell-based; in short: as §2
# T2 sequence (P15538 whole entry): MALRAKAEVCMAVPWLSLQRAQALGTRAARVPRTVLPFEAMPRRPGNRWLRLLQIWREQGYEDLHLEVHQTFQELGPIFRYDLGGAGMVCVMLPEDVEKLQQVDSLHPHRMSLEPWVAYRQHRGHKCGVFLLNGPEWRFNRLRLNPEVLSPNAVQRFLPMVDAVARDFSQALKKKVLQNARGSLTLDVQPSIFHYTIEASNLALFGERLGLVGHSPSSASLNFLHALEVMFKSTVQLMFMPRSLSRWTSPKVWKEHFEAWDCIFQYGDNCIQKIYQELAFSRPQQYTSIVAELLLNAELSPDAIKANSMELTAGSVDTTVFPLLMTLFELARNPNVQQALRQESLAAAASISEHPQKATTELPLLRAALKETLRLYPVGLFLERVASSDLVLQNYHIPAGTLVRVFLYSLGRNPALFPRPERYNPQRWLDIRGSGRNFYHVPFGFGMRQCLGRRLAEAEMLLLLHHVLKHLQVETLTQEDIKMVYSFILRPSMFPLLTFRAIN
# [14] = Intrinsic clearance in mouse liver microsomes preincubated for 10 mins followed by NADPH regenerating system addition and measured up to 30 mins by LC/MS-MS analysis; format: ADME, Microsome; in short: as §3
# Cytochrome P450 3A4 = Cytochrome P450 3A4 (Homo sapiens, UniProt P08684); experiment: Inhibition of CYP3A4 (unknown origin); format: ADME
# Sequence of Cytochrome P450 3A4 (P08684 whole entry): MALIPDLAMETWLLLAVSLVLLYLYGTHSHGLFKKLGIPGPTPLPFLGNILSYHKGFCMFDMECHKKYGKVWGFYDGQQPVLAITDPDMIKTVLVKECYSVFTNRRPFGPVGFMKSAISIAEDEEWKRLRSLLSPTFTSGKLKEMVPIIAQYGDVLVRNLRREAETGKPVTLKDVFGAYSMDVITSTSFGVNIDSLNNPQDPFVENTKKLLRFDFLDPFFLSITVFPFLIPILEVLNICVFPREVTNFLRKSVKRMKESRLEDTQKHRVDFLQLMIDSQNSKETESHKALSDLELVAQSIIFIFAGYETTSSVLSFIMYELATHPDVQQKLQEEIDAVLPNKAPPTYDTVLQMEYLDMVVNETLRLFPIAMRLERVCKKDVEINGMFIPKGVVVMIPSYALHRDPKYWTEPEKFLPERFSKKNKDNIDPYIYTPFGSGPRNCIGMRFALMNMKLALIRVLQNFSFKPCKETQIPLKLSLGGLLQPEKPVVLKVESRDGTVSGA
# Cytochrome P450 2D6 = Cytochrome P450 2D6 (Homo sapiens, UniProt P10635); experiment: Inhibition of CYP2D6 (unknown origin); format: ADME
# Sequence of Cytochrome P450 2D6 (P10635 whole entry): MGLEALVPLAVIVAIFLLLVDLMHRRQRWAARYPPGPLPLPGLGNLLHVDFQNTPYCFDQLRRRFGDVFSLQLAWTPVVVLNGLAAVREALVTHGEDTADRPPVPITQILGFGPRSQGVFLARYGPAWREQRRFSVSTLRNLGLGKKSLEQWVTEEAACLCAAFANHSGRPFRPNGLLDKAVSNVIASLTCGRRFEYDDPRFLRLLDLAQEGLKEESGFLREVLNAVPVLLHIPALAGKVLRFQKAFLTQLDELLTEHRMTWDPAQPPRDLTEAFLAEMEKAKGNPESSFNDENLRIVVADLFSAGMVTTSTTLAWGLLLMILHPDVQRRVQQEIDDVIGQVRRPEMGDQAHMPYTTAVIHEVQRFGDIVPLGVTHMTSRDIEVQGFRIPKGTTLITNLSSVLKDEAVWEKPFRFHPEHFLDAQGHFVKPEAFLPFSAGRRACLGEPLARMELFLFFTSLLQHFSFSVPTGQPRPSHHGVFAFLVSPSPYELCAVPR
# Cytochrome P450 2C9 = Cytochrome P450 2C9 (Homo sapiens, UniProt P11712); experiment: Inhibition of CYP2C9 (unknown origin); format: ADME
# Sequence of Cytochrome P450 2C9 (P11712 whole entry): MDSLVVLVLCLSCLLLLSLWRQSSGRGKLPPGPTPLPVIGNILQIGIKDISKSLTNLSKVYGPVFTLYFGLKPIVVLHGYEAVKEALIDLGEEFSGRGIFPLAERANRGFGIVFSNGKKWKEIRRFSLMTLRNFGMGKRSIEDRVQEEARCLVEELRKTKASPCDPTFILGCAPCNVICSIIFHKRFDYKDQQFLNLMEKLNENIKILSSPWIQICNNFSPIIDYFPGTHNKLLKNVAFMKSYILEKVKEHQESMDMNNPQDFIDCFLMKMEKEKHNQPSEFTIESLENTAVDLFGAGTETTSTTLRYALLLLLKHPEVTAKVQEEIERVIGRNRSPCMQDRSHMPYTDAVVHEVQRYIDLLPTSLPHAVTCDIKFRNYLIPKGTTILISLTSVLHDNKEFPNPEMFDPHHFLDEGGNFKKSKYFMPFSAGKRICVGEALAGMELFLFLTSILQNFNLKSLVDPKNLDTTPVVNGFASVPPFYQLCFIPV
SMILES,AUC(0-inf) [1] [ng·h/mL],solubility at 2 h [2] [µg/mL],Papp at 18 h [3] [×10⁻⁶ cm/s],predicted hepatic clearance (CLH) [5] [mL/min/kg],clearance [6] [mL/min/kg],IC50 [8] [nM],bioavailability [9] [%],IC50 [10] [nM],logD [11],predicted hepatic clearance [12] [mL/min/kg],IC50 [13] [nM],predicted hepatic clearance (CLH) [14] [mL/min/kg],IC50 (Cytochrome P450 3A4) [nM],IC50 (Cytochrome P450 2D6) [nM],IC50 (Cytochrome P450 2C9) [nM],Ratio IC50 [4],Ratio IC50 [7]
N#Cc1ccc2c(c1)CN(c1cccnc1)C2=O,–,–,–,–,–,232,–,–,1.35,8.7,15500,45.6,–,–,–,–,67
CC1Cc2cc(Cl)ccc2C(=O)N1c1cccnc1 (stereo not given),–,–,–,–,–,761,–,–,–,–,> 10000,–,> 50000,> 50000,> 50000,–,> 13
CCC(=O)N[C@@H]1CCCc2c1cncc2N1Cc2cc(Cl)ccc2C1=O,–,> 460,3.63,–,–,28,–,–,2.14,< 3.5,5210,< 20.2,–,–,–,–,186
CC(=O)N[C@@H]1CCCc2c1cncc2N1CCc2cc(Cl)ccc2C1=O,–,–,–,< 20.2,–,54,–,–,–,4.3,3920,–,–,–,–,–,73
O=C1c2ccc(Cl)cc2CCN1c1cccnc1,–,–,–,–,–,61,–,–,2.25,< 3.5,5000,< 20.2,–,–,–,–,82

# The next molecules have a lower IC50 [8] than those just listed; values first:
AUC(0-inf) [1] [ng·h/mL],solubility at 2 h [2] [µg/mL],Papp at 18 h [3] [×10⁻⁶ cm/s],predicted hepatic clearance (CLH) [5] [mL/min/kg],clearance [6] [mL/min/kg],IC50 [8] [nM],bioavailability [9] [%],IC50 [10] [nM],logD [11],predicted hepatic clearance [12] [mL/min/kg],IC50 [13] [nM],predicted hepatic clearance (CLH) [14] [mL/min/kg],IC50 (Cytochrome P450 3A4) [nM],IC50 (Cytochrome P450 2D6) [nM],IC50 (Cytochrome P450 2C9) [nM],SMILES,Ratio IC50 [4],Ratio IC50 [7]
–,–,–,0.87,–,16,–,1,–,–,–,–,–,–,–,CCS(=O)(=O)N1CC2(CN(c3cncc(N4C(=O)c5ccc(Cl)cc5C4(C)C)c3)C2)C1,19700,855
10800,20,3.32,–,3.1,5,58,0.5,–,–,–,–,–,–,–,CC1(C)c2cc(Cl)ccc2C(=O)N1c1cncc(OC2CN(C(=O)c3ncccc3Cl)C2)c1,1120,174
1640,91,6.03,16.8,16.6,2,54,0.2,–,–,–,–,–,–,–,CC1(C)c2cc(Cl)ccc2C(=O)N1c1cncc(N2CCN(S(C)(=O)=O)CC2)c1,170,146
